Assay results reported in ChEMBL document CHEMBL3046169, “Synthesis and bioactivity study of 2-acylamino-substituted N'-benzylbenzohydrazide derivatives” (2012).
In brackets after ≈: the same amount, converted by molar mass. Activity calls are given as the source filed them. The rule behind the calls is not given here.

What was measured:
[1] = system: Tetranychus cinnabarinus; experiment: Pesticidal activity against Tetranychus cinnabarinus (carmine spider mite) third- instar larvae grown on Phaseolus vulgaris leaves assessed as pest mortality measured 48 hr post compound exposure; type: functional
Procedure, shortened: (§1)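 More than 20 third-instar mite larvae on Phaseolus vulgaris leaves dipped 5 s in compound solutions (water with 0.05% Triton X-100), excess liquor removed. Larvae held at 25 ± 1 °C in illumination box; mortality read at 48 h. Primary screen at 600 mg L⁻¹, follow-up at 400, 200, 100, 50 and 25 mg L⁻¹ with LC50 calculated. Triplicate tests.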

[2] = system: Tetranychus cinnabarinus; experiment: Pesticidal activity against Tetranychus cinnabarinus (carmine spider mite) third- instar larvae grown on Phaseolus vulgaris leaves assessed as pest mortality at 25 mg/L measured 48 hr post compound exposure; type: functional; procedure, shortened: as §1
[3] = system: Tetranychus cinnabarinus; experiment: Pesticidal activity against Tetranychus cinnabarinus (carmine spider mite) third- instar larvae grown on Phaseolus vulgaris leaves assessed as pest mortality at 100 mg/L measured 48 hr post compound exposure; type: functional; procedure, shortened: as §1
[4] = system: Tetranychus cinnabarinus; experiment: Pesticidal activity against Tetranychus cinnabarinus (carmine spider mite) third- instar larvae grown on Phaseolus vulgaris leaves assessed as pest mortality at 400 mg/L measured 48 hr post compound exposure; type: functional; procedure, shortened: as §1
[5] = system: Tetranychus cinnabarinus; experiment: Pesticidal activity against Tetranychus cinnabarinus (carmine spider mite) third- instar larvae grown on Phaseolus vulgaris leaves assessed as pest mortality at 50 mg/L measured 48 hr post compound exposure; type: functional; procedure, shortened: as §1
[6] = system: Tetranychus cinnabarinus; experiment: Pesticidal activity against Tetranychus cinnabarinus (carmine spider mite) third- instar larvae grown on Phaseolus vulgaris leaves assessed as pest mortality at 200 mg/L measured 48 hr post compound exposure; type: functional; procedure, shortened: as §1
[7] = system: Plutella xylostella; experiment: Pesticidal activity against Plutella xylostella (diamondback moth) second-instar larvae grown on cruciferous vegetables leaves leaves as pest mortality at 600 mg/L measured 48 hr post compound exposure; type: functional
Procedure, shortened: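 Over 20 second-instar larvae on cruciferous vegetable leaves dipped 5 s in compound diluted in distilled water containing 0.05% Triton X-100, excess liquid removed. Kept in illumination box at 25 ± 1 °C; mortality recorded 48 h after treatment. Each test in triplicate.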

[8] = system: Tetranychus cinnabarinus; experiment: Pesticidal activity against Tetranychus cinnabarinus (carmine spider mite) third- instar larvae grown on Phaseolus vulgaris leaves assessed as pest mortality at 600 mg/L measured 48 hr post compound exposure; type: functional; procedure, shortened: as §1
[9] = system: Aphis gossypii; experiment: Pesticidal activity against Aphis gossypii (cotton aphid) third-instar nymphae grown on tender Hibiscus syriacus leaves assessed as pest mortality at 600 mg/L measured 24 hr post compound exposure; type: functional; settings: in Hibiscus syriacus
Procedure, shortened: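 Leaf-dip bioassay: over 30 healthy apterous third-instar nymphs on tender Hibiscus syriacus leaves dipped 5 s in compound diluted in distilled water with 0.05% Triton X-100, excess fluid removed. Held in illumination box at 25 ± 1 °C; mortality scored after 24 h. Tests in triplicate.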

[10] = system: Tetranychus cinnabarinus; experiment: Pesticidal activity against Tetranychus cinnabarinus (carmine spider mite) third- instar larvae grown on Phaseolus vulgaris leaves assessed as conversion of corpus colour to black at 25 to 400 mg/L measured 48 hr post compound exposure; type: functional, organism-based
Procedure, shortened: (§2)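 Mite larvae (>20 third-instar on Phaseolus vulgaris leaves) leaf-dipped 5 s in compound at 400, 200, 100, 50 or 25 mg L⁻¹ in water with 0.05% Triton X-100, kept at 25 ± 1 °C. Movement of larvae observed at 1 h; corpse colour change to black observed at 48 h after treatment.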

[11] = system: Tetranychus cinnabarinus; experiment: Pesticidal activity against Tetranychus cinnabarinus (carmine spider mite) third- instar larvae grown on Phaseolus vulgaris leaves assessed as reduction in larval movement at 25 to 400 mg/L measured 1 hr post compound exposure; type: functional, organism-based; procedure, shortened: as §2

`CC(C)(C)c1ccc(CSc2cnn(C(C)(C)C)c(=O)c2Cl)cc1` [PYRIDABEN] showed an LC50 [1] of 5.5 µg/mL (≈ 15.1 µM), a mortality at 25 µg/mL [2] of 97.7% and a mortality at 100 µg/mL [3] of 100%. For the same compound, the mortality at 400 µg/mL [4] was 100%, the mortality at 50 µg/mL [5] was 100% and the mortality at 200 µg/mL [6] was 100%.
With `Cc1cc(Cl)cc(C(=O)NNCc2ccccc2)c1NC(=O)C(C)(C)C` the mortality at 600 µg/mL [7] was 34%, the mortality at 600 µg/mL [8] was 92.5% and the mortality at 600 µg/mL [9] was 52.4%.
`Cc1cccc(C(=O)NNCc2ccccc2)c1NC(=O)C(C)(C)C` gave a mortality at 600 µg/mL [7] of 52%, a mortality at 600 µg/mL [8] of 16.7% and a mortality at 600 µg/mL [9] of 62.3%.
`Cc1cc(Br)cc(C(=O)NNCc2ccc(Cl)nc2)c1NC(=O)CC(C)(C)C` gave a mortality at 600 µg/mL [7] of 40%, a mortality at 600 µg/mL [8] of 23.4% and a mortality at 600 µg/mL [9] of 25.9%.
`Cc1cc(Br)cc(C(=O)NNCc2ccccc2Cl)c1NC(=O)C(C)(C)C` was tested, and the mortality at 600 µg/mL [7] was 64%, the mortality at 600 µg/mL [8] was 40.1% and the mortality at 600 µg/mL [9] was 49.1%.
`Cc1cc(Br)cc(C(=O)NNCc2cccc(C(F)(F)F)c2)c1NC(=O)C(C)(C)CCl` showed a mortality at 600 µg/mL [7] of 52%, a mortality at 600 µg/mL [8] of 72.7% and a mortality at 600 µg/mL [9] of 78.6%.
For `Cc1cc(Br)cc(C(=O)NNCc2ccccc2Cl)c1NC(=O)C(C)(C)CCl`, the Activity [10] was “Active”, the Activity [11] was “Active” and the LC50 [1] was 51.7 µg/mL (≈ 106 µM). It also gave a mortality at 25 µg/mL [2] of 36.5%, a mortality at 100 µg/mL [3] of 62.6% and a mortality at 400 µg/mL [4] of 89.6%. It also gave a mortality at 50 µg/mL [5] of 44.9%, a mortality at 200 µg/mL [6] of 83.6% and a mortality at 600 µg/mL [7] of 76%. It also gave a mortality at 600 µg/mL [8] of 95.7% and a mortality at 600 µg/mL [9] of 8.5%.
`Cc1cc(Cl)cc(C(=O)NNCc2ccccc2Cl)c1NC(=O)C(C)(C)CCl` was tested, and the mortality at 600 µg/mL [7] was 64%, the mortality at 600 µg/mL [8] was 11% and the mortality at 600 µg/mL [9] was 14.5%.
`Cc1cc(Cl)cc(C(=O)NNCc2ccc(F)cc2)c1NC(=O)C(C)(C)C` was tested, and the mortality at 600 µg/mL [7] was 88%, the mortality at 600 µg/mL [8] was 73.8% and the mortality at 600 µg/mL [9] was 41.5%.
`Cc1cc(Br)cc(C(=O)NNCc2ccc(Cl)nc2)c1NC(=O)C(C)(C)CCl` was tested, and the mortality at 600 µg/mL [7] was 52%, the mortality at 600 µg/mL [8] was 55.8% and the mortality at 600 µg/mL [9] was 33.3%.
`Cc1cccc(C(=O)NNCc2ccccc2Cl)c1NC(=O)C(C)(C)CCl` was tested, and the mortality at 600 µg/mL [7] was 22%, the mortality at 600 µg/mL [8] was 46.7% and the mortality at 600 µg/mL [9] was 68.8%.
In the case of `Cc1cc(Br)cc(C(=O)NNCc2ccccc2Cl)c1NC(=O)CC(C)(C)C`, the mortality at 600 µg/mL [7] is reported as 76%, the mortality at 600 µg/mL [8] is reported as 11.6% and the mortality at 600 µg/mL [9] is reported as 88%.
For `Cc1cc(Br)cc(C(=O)NNCc2ccc(Cl)nc2)c1NC(=O)C(C)(C)C`, the mortality at 600 µg/mL [7] was 64%, the mortality at 600 µg/mL [8] was 19.3% and the mortality at 600 µg/mL [9] was 96.2%.
Work on `CC(C)(C)CC(=O)Nc1ccc(Cl)cc1C(=O)NNCc1ccccc1F` yielded a mortality at 600 µg/mL [7] of 28%, a mortality at 600 µg/mL [8] of 77.6% and a mortality at 600 µg/mL [9] of 1.8%.
`Cc1cc(Cl)cc(C(=O)NNCc2ccc(Cl)cc2Cl)c1NC(=O)C(C)(C)CCl` was tested, and the mortality at 600 µg/mL [8] was 73.8% and the mortality at 600 µg/mL [9] was 42.3%.
Compound `Cc1cccc(C(=O)NNCc2ccc(Cl)cc2Cl)c1NC(=O)C(C)(C)C` has a mortality at 600 µg/mL [7] of 50%, a mortality at 600 µg/mL [8] of 52.9% and a mortality at 600 µg/mL [9] of 89.4%.
`Cc1cc(Cl)cc(C(=O)NNCc2ccc(Cl)nc2)c1NC(=O)C(C)(C)CCl` gave a mortality at 600 µg/mL [7] of 16%, a mortality at 600 µg/mL [8] of 47.1% and a mortality at 600 µg/mL [9] of 30.6%.
`Cc1cccc(C(=O)NNCc2ccc(Cl)nc2)c1NC(=O)CC(C)(C)C` gave a mortality at 600 µg/mL [7] of 100%, a mortality at 600 µg/mL [8] of 19.3% and a mortality at 600 µg/mL [9] of 65.5%.
In the case of `Cc1cc(Br)cc(C(=O)NNCc2ccc(Cl)cc2Cl)c1NC(=O)C(C)(C)CCl`, the mortality at 600 µg/mL [7] is reported as 70%, the mortality at 600 µg/mL [8] is reported as 82.5% and the mortality at 600 µg/mL [9] is reported as 3.8%.
For `Cc1cc(Cl)cc(C(=O)NNCc2ccccc2Cl)c1NC(=O)C(C)(C)C`, the Activity [10] was “Active”, the Activity [11] was “Active” and the LC50 [1] was 43.8 µg/mL (≈ 107 µM). It also gave a mortality at 25 µg/mL [2] of 30.9%, a mortality at 100 µg/mL [3] of 60.8% and a mortality at 400 µg/mL [4] of 97.8%. The mortality at 50 µg/mL [5] was 62.5%, the mortality at 200 µg/mL [6] was 82.2% and the mortality at 600 µg/mL [7] was 76%. It also gave a mortality at 600 µg/mL [8] of 100% and a mortality at 600 µg/mL [9] of 51.7%.
`Cc1cc(Cl)cc(C(=O)NNCc2ccccc2F)c1NC(=O)C(C)(C)CCl` was tested, and the mortality at 600 µg/mL [7] was 100%, the mortality at 600 µg/mL [8] was 61.1% and the mortality at 600 µg/mL [9] was 70.2%.
